From PubChem BioAssay
Hsp70 activator: Hsp70 transcriptional activation, primary screen; activation, % at 10 µM; 200,000 compounds, 0.04% hits; HeLa Hsp70 promoter luciferase reporter, luminescence; scaled: vehicle 0, proteasome-inhibitor control 100%;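 active means activation above the mean across all tested compounds plus 3 SD, cutoff set per campaign, cut at about 5.5% in these data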;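 further: 100% = MG132 at 30 µM as the positive control and 0% = DMSO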
HIF act: HIF pathway transcriptional activation; U2OS HRE-luciferase reporter, luminescence; normalized: DMSO 0%, desferrioxamine 100%; activation, % at 7.5 µM (by protocol); 300,000 compounds, 0.32% hits;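 active means mean activation of at least 10% of the iron chelator positive control signal, with at least half of replicates also reaching 10%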
ABHD5-PLIN5 inh: blocks binding of human ABHD5 to perilipin-5; Q00G26+Q8WTS1; Split G. princeps luciferase complementation, luminescence, 4 h; inhibition, % at 4 µM; 360,000 compounds, 0.78% hits; AID 602281;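 active means inhibition above the mean inhibition across every tested compound plus 3 SD, cut at about 22% in these data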;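 further: 0% = DMSO only wells and the 100% control is not disclosed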
Rad51 HR inh: blocks human Rad51 in homologous recombination | 200,000 compounds, 0.085% hits | Q06609 | inhibition, % at 10 µM | hRad51 DNA strand exchange, fluorescence dequenching;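 active means inhibition above 40% at the single screening dose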;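 further: 0% = DMSO control wells and 100% = blanks with heterologous ssDNA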
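Material: Human Rad51 nucleoprotein filaments preassembled on unlabelled ssDNA | Also added: Labelled 47-mer dsDNA for strand exchange | Dosing: Single dose, 10 µM final compound | Schedule: 30-min compound preincubation and 15-min exchange, both room temperature | Technique: Fluorescence dequenching at 485/520 nm | Measure: Percent inhibition relative to plate controls and blanks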
TAG inh: triacylglycerol accumulation inhibition; H9c2 cells, Nile Red lipid (TAG) fluorescence; cells loaded with 200 µM oleic acid; inhibition, % at 12.5 µM; 230,000 compounds, 0.66% hits; AID 651582;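 active means pattern-corrected inhibition of lipid staining of at least 50% with the nuclear-stain viability signal not falling by more than 50%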;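 further: 0% = DMSO wells and 100% = triacsin C control wells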
FXN GAA850 act: increases GAA850 frataxin promoter reporter activity; 360,000 compounds, 0.56% hits; HEK293 lucGAA850 FXN promoter luciferase reporter, 24 h; percent of 10 µM SAHA response; activation, % at 6 µM;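 active means activation above the average of all compounds screened plus 3 SD, cutoff fixed separately per campaign, cut at about 7.5% in these data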;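 further: 0% = DMSO wells and 100% = 10 µM SAHA wells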
ABHD5 PLIN5 conf: ABHD5-PLIN5 interaction inhibition, confirmed; shares compounds with ABHD5-PLIN5 inh; biochemical ABHD5-PLIN5 interaction, luminescence; inhibition, % at 4 µM; 2,200 compounds, 67% hits; AID 651612; in the data active means inhibition above about 23%;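 further: 0% = DMSO vehicle wells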
HNF4 split-luc: counter-screen for ABHD5-PLIN5 inhibitors: HNF4 split-luciferase; shares compounds with ABHD5-PLIN5 inh; HNF4 dimerization, luminescence, biochemical; inhibition, % at 4 µM; 2,200 compounds, 77% hits;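 active means mean inhibition across replicate wells exceeding the computed hit threshold, cut at about 13% in these data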;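 further: light from luciferase halves that rejoin when HNF4 fusion proteins dimerize; 0% = DMSO only wells and the 100% control is not given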
Target sequence (P41235 whole entry, looked up, the tested form may be a part): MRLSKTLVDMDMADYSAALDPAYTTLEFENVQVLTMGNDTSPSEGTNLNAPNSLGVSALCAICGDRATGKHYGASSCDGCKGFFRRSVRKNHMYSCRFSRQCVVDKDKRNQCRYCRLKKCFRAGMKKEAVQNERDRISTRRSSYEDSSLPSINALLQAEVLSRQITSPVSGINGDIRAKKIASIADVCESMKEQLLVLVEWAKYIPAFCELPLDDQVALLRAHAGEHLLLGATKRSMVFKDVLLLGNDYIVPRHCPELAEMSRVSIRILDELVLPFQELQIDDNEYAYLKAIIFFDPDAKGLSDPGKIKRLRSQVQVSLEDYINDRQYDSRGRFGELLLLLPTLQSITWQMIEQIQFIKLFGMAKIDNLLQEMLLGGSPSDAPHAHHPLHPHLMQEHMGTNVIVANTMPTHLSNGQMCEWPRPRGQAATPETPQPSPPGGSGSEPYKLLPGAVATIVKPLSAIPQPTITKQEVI
* marks the source's active call; other numbers are inactive results; x = not tested or not shown. Compounds with a hit are over-represented: about 1.9% of the library has one in this group of screens.

SMILES | Hsp70 activator | HIF act | ABHD5-PLIN5 inh | Rad51 HR inh | TAG inh | FXN GAA850 act | ABHD5 PLIN5 conf | HNF4 split-luc
C=C1C(=O)OC2C=C(CO)C3OC3C3OC3(C)CC(OC(=O)/C(=C/C)COC(C)=O)C12 (stereo unspecified) | x | x | 52* | x | 101 | -14 | 73* | 82*
O=C(CC(=O)c1ccccc1)CC(O)(C=Cc1ccccc1)c1ccccc1 (stereo unspecified) | x | x | 17 | x | 21 | 4 | x | x
COc1cccc(NC(=O)CN2CCC(NC(=O)c3ccccc3C)CC2)c1 | x | x | 5 | x | -4 | 0 | x | x
Cc1cn([C@@H](CCCCNC(=O)OC(C)(C)C)C(=O)NCCCCCCCCCCC(=O)N2CCN(C(=O)OC(C)(C)C)CC2)nn1 | x | x | 24* | x | -39 | -7 | 3 | -10
COC(=O)c1cccc(S(=O)(=O)N(Cc2ccco2)Cc2cc3cc(OC)ccc3[nH]c2=O)c1 | 0 | 1 | 42* | 6 | 13 | -1 | 56* | 66*
CC(O)CNc1ncnc2nc[nH]c12 (stereo unspecified) | 0 | 0 | -6 | -8 | 10 | -1 | x | x
O=C(Cn1cc(COc2cc(F)cc(F)c2)nn1)c1ccc(O)cc1 | x | x | 3 | x | 3 | 2 | x | x
COC(=O)c1cc(=O)n(-c2ccc(F)cc2)c(=Nc2ccc(F)cc2)s1 | 1 | 1 | 40* | -1 | 10 | 0 | 71* | 49*
COCCNC(=S)Nc1ccc(N2CCOCC2)c(S(=O)(=O)Nc2ccc(Cl)cc2)c1 | x | x | -4 | x | 1 | -1 | x | x
CCC(c1nnnn1Cc1ccco1)N(Cc1cc2cc(C)cc(C)c2[nH]c1=O)CC1CCCO1 (stereo unspecified) | 0 | 0 | 28* | 1 | 11 | 2 | 10 | 10
COc1cc(/C=C2\CC/C(=C\c3cc(OC)c(O)c(OC)c3)C2=O)cc(OC)c1O | 0 | x | 32* | -42 | 1 | -4 | 39* | 39*
COc1ccccc1C(=O)Nc1sc(C(=O)N2CCCC2)c(C)c1C#N | 0 | 0 | 60* | -10 | -2 | 0 | 3 | 2
CN(C)CCN(C(=O)C1CCN(S(=O)(=O)c2cccs2)CC1)c1nc2ccccc2s1 | x | 1 | 10 | x | 11 | 0 | x | x
O=C(N/N=C/C=C/c1ccco1)c1ccccc1Cl | 0 | 1 | 33* | -5 | -22 | 3 | 32* | 37*
CN1CCc2c(sc(NC(=O)c3ccc4ccccc4c3)c2C(N)=O)C1 | x | 1 | 13 | x | 28 | 3 | x | x
Nc1n[nH]c(N)c1N=Nc1cccc(F)c1 | 0 | 1 | 2 | 4 | x | 0 | x | x
CC(=O)c1cn(CC(=O)NCc2ccc3c(c2)OCO3)c2ccccc12 | 0 | -6 | -8 | 10 | -31 | -2 | x | x
Cc1nc(C(C)NC(=O)c2cc(COc3ccc(C)c(C)c3)on2)c(C)s1 (stereo unspecified) | x | 2 | 29* | x | x | 2 | 2 | 10
C#CCOCCOCCOCCNc1nc(N2CCN(C(=O)CCCCCCCCCCNC(=O)[C@H](CCCCN)n3cc(C)nn3)CC2)nc(N2CCN(C(=O)CCCCCCCCCCNC(=O)[C@@H]([C@H](C)O)n3cc(C)nn3)CC2)n1 | x | x | 44* | x | -11 | 0 | 8 | -4
Cc1ccccc1Nc1nc2nonc2nc1N1CCOCC1 | 0 | -12 | 25* | x | x | -2 | 1 | 2
O=C(OCC(=O)N1N=C(c2ccc(Cl)cc2)CC1c1ccco1)c1ccco1 (stereo unspecified) | 0 | 0 | 1 | 7 | 14 | 2 | x | x
CCCn1c2ccccc2c2cnn(CC(=O)NC3CCC(C)CC3)c(=O)c21 (stereo unspecified) | x | 0 | 2 | x | x | -1 | x | x
CC(C)C[C@@H](CN1CCCC1CN1C(=S)NC[C@@H]1Cc1ccc(O)cc1)N1C[C@H](Cc2ccccc2)N(CC2CCCCCC2)C1=S (stereo partly specified) | x | x | -7 | x | 74 | 4 | x | x
COC(=O)c1cnn(-c2nc(OC)cc(OC)n2)c1C | 0 | 0 | -7 | -3 | x | 0 | x | x
CN(O)/C=C1\C(=O)Nc2ccccc21 | 0 | 0 | -34 | 0 | x | 0 | x | x
CC(C)C[C@H]1CNC(=S)N1C[C@H]1CCCN1C[C@H](Cc1ccc(O)cc1)N1C[C@H](Cc2ccc(O)cc2)N(CCc2ccccc2)C1=S | x | x | 23* | x | x | x | 8 | 2
CC(=O)Nc1sc(-c2ccc(Cl)cc2)nc1-c1ccccc1 | x | -2 | 8 | 8 | 3 | 2 | x | x
